The values that follow come from PubChem BioAssay AID449757 (Broad Institute, 2010).

As usually defined, the AC50 is the concentration giving half of the maximal activity seen.

Calls of active or inactive are those of the source.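 Rule for the calls: active = compounds whose fitted caspase activation midpoint falls no more than tenfold above the top tested dose; inconclusive = flat fit with activity between 30 and 70 percent, or failed fit; inactive = the rest.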

The test system of the experiment is MEF Flag-A1-IRES-BIM, caspase-Glo luminescence, 3 h. The experiment in a line: caspase activation in A1/BIM-primed MEFs, dose response, A1 (Bcl2A1) inhibitor project, cell-based, alternate construct, luminescence (AID 449757). In a few lines:
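Test system: Flag-A1-IRES-BIM-primed MEF cells. Technique: luminescent caspase activity measurement with CaspaseGlo reagent. Dosing: 100 nL compound added per well by pin transfer. Times: 3-h compound at 37 °C, 30-min cooling, 1-h reagent at RT. Buffer or medium: RPMI-1640 growth medium with 10% FBS.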
Take `CCOc1ccc(NCc2cccn2-c2nnc(N3CCC(C(=O)NCCCN4CC(C)CC(C)C4)CC3)s2)cc1` (stereo not drawn): the AC50 is > 35 µM (inactive).
With `COc1ccc2c(-c3cc4ccc(OCc5ccc(F)cc5)cc4oc3=O)cc(=O)oc2c1` the figure was 21.1 µM; with `CC(=O)Nc1ccc(NC(=O)C(C)OC(=O)/C=C/c2cn(-c3ccccc3)nc2-c2cccnc2)cc1` (stereo not drawn), 27.5 µM.
Regarding `CC1CCc2c(sc3nc(C(C)(C)C)nc(N4CCN(C(=O)CCl)CC4)c23)C1` (stereo not drawn), the AC50 is 10.2 µM.
The value for `Cc1ccc(N(Cc2cc(=O)[nH]c3ccccc23)C(=O)CCl)cc1` was > 35 µM (inactive); that for `CC(=O)Nc1ncnc2c1c(-c1ccc(Cl)cc1)nn2C(C)(C)C` was > 35 µM (inactive); that for `COc1cc(C(=O)Nc2cc3c(cc2N2CCCCC2)n(C)c(=O)n3C)cc(OC)c1OC` was > 35 µM (inactive).
With `CC(=O)[C@]1(O)Cc2c(O)c3c(c(O)c2[C@@H](O[C@H]2C[C@H](N)[C@H](O)[C@H](C)O2)C1)C(=O)c1ccccc1C3=O` the figure was > 35 µM (inactive); with `Cc1ccc(NC(=O)c2cc(N3C(=O)C=CC3=O)ccc2N2CCOCC2)cc1Cl`, 15.8 µM.
`CCOc1ccc(OCC(=O)N(CCC2=CCCCC2)c2c(N)n(Cc3ccccc3)c(=O)[nH]c2=O)cc1`: the AC50 is 20.9 µM.
With `CCOCCCNC(=O)c1ccc2c(c1)N=C(CC)c1cc(Br)ccc1S2` the figure was > 35 µM (inactive); with `CCCCCCCC/C=C\CCCCCCCC(=O)NCCc1ccc(O)c(O)c1`, 11.6 µM; with `CN(C)C/C=C(\c1ccc(Br)cc1)c1cccnc1`, > 35 µM (inactive).
The value for `COc1cc2c(-c3ccccc3)c(C)oc2cc1/C=N/NC(N)=S` was > 35 µM (inactive); that for `COc1ccc2[nH]c3c(=O)n(/N=C/[C@H]4C(C)C=C(C)CC4C)c(=O)[nH]c3c2c1` (stereo partly drawn) was 11 µM.
`O=C(Nc1ccc2oc(-c3cccc(F)c3)nc2c1)c1ccccc1F`: the AC50 was > 35 µM (inactive).
With `CCN(C(=O)CCN1C(=O)c2ccccc2S1(=O)=O)c1ccccc1` the figure was > 35 µM (inactive); with `COc1ccc(-c2ccc3c(c2)S(=O)(=O)c2cccc(C(=O)NCCOc4ccccc4)c2C3=O)cc1OC`, > 35 µM (inactive).
Take `COc1ccc(NC(=O)CSc2nc3ccc(Nc4nc(N5CCOCC5)nc(N5CCOCC5)n4)cc3s2)cc1`: the AC50 is > 35 µM (inactive).
Turning to `CCc1ccc2nc(N(CCCN(C)C)C(=O)c3ccc(S(=O)(=O)N4CCc5ccccc5C4)cc3)sc2c1`, the AC50 was > 35 µM (inactive).
The value for `CCOC(=O)C1=C(c2ccccc2)O/C(=C(/C#N)C(F)(F)F)S1` was > 35 µM (inactive); that for `CCc1nnc(NC(=O)CSc2nc(-c3ccccc3)cc(-c3ccc(F)cc3)c2C#N)s1` was 33.1 µM; that for `CC(C)c1cccc(-c2ccc3c(c2)S(=O)(=O)c2cccc(C(=O)NC4CCCC4)c2C3=O)c1` was > 35 µM (inactive).
With `O=C(COc1ccc(/C=N/NC(=O)c2cc3ccccc3o2)cc1Br)Nc1ccccc1` the figure was 25.3 µM; with `Cc1ccc(NC(=O)c2ccc(N/N=C/c3cccc(O)c3)c([N+](=O)[O-])c2)cc1`, 34.6 µM.
The value for `O=C(Nc1ccc2oc(-c3ccccc3)nc2c1)c1ccccc1F` was > 35 µM (inactive).
In the case of `COc1ccc(C=C2C=C(C(C)(C)C)C(=O)C(C(C)(C)C)=C2)cc1OC`, the AC50 is 3.49 µM.
The value for `CCS(=O)(=O)c1ncc(Cl)c(C(=O)Nc2ccc(S(=O)(=O)N3CCC(C)CC3)cc2)n1` was > 35 µM (inactive); that for `CCC(Sc1nc2cc3c(cc2c(=O)n1Cc1ccco1)OCO3)C(=O)Nc1cccc(OC)c1` (stereo not drawn) was > 35 µM (inactive).
The value for `Cc1cc(NC(=O)CSc2nc3cc(Cl)ccc3c(=O)n2Cc2ccco2)no1` was > 35 µM (inactive); that for `COc1cc(NC(=O)c2ccc(C)cc2C)ccc1NC(=O)c1cc2ccccc2o1` was 32.3 µM.
In the case of `O=C(Nc1ccc([N+](=O)[O-])cc1)c1nc[nH]c1C(=O)NC1CCCCC1`, the AC50 is > 35 µM (inactive).
With `COC(=O)[C@@]1(C)CC[C@]2(C)CC[C@@]3(C)C(=CC(=O)C4[C@@]5(C)CC[C@H](O)C(C)(C)[C@@H]5CC[C@]43C)[C@H]2C1` (stereo partly drawn) the figure was > 35 µM (inactive); with `CCc1nc(N=Nc2c(O)[nH]c3ccccc23)c2c3c(sc2n1)CCC3`, 20.7 µM; with `COCc1cc(C)nc(SCC(=O)Nc2nc(C)cs2)c1C#N`, > 35 µM (inactive).
As to `COC(=O)c1ccc2c(c1)C(C)(C)C(/C=C/c1ccc(O)cc1)=[N+]2C`, the AC50 was 12.4 µM.
With `O=C(NC[C@H]1CCCO1)c1cccc2c1C(=O)c1ccc(-c3ccc(F)cc3OCc3ccccc3)cc1S2(=O)=O` the figure was > 35 µM (inactive); with `CCOC(=O)c1c(C)oc2c1c(CN1CCN(C(=O)OCC)CC1)c(O)c1ccccc12`, 7.15 µM.
With `CCOC(=O)/C(=C\c1ccc(OC(F)F)cc1)C1=Nn2c(nnc2-c2ccc(Cl)cc2)SC1` the figure was 4.71 µM.
The value for `O=C(Nc1ccc2oc(-c3ccccc3F)nc2c1)c1ccccc1F` was > 35 µM (inactive); that for `C=CC(=O)Nc1ccc(CN2C(=O)N(c3c(Cl)c(OC)cc(OC)c3Cl)Cc3cnc(NCCCCN(CC)CC)nc32)cc1` was > 35 µM (inactive).
Take `Cc1ccc(C2(c3ccc(C)cc3)CC2C(=O)Nc2ccc([N+](=O)[O-])cc2O)cc1` (stereo not drawn): the AC50 was > 35 µM (inactive).
The value for `CC(C)(C)c1ccc2c(c1)OC(C(=O)N/N=C\c1ccc[nH]1)CO2` (stereo not drawn) was > 35 µM (inactive); that for `CCc1nn(-c2cc(Oc3cccc4ccccc34)nc(-c3ccccc3)n2)c(N)c1C#N` was > 35 µM (inactive); that for `O=C(COc1ccccc1[N+](=O)[O-])Nc1ccc(NC(=O)c2cc3ccccc3o2)cc1` was 28.7 µM.
With `C/C1=C\[C@@H](C)C/C=C/[C@H]2[C@@H]3O[C@]3(C)[C@@H](C)[C@H]3[C@H](Cc4c[nH]c5ccccc45)NC(=O)[C@]32C(=O)/C=C/C(=O)[C@@H]1O`, the AC50 was 9.84 µM.
With `Oc1ccc(/C=N/N2CCN(C3c4ccccc4-c4ccccc43)CC2)cc1O` the figure was 24 µM; with `COc1ccc(Oc2cc(NC(=O)c3nn(C)cc3[N+](=O)[O-])cc([N+](=O)[O-])c2)cc1`, 21.3 µM; with `CC1(C)C[C@H](O)[C@]2(CO)[C@H](O)C[C@]3(C)C(=CCC4[C@@]5(C)CC[C@H](O)C(C)(C)C5CC[C@]43C)[C@@H]2C1` (stereo partly drawn), > 35 µM (inactive).
The value for `Cc1ccc(NC(=S)NC(NC(=O)Cc2cccc3ccccc23)C(Cl)(Cl)Cl)cc1` (stereo not drawn) was 20.2 µM.
With `CCOC(=O)C(C(=O)OCC)c1cc(Br)c2noc3c2c1C(=O)c1ccccc1-3` the figure was 14.8 µM; with `Cc1occc1-c1nnc(SCC(=O)NCCc2ccccc2)n1Cc1ccccc1`, > 35 µM (inactive).
As for `Cc1cccc(C)c1NC(=O)CSc1nc(C)c(CC(=O)c2ccc(Br)cc2)c(C)c1C#N`, the AC50 is 28.8 µM.
For the compound `CCCCNC(=O)c1ccc(Cn2c(=S)[nH]c3c([nH]c4ccc(OC)cc43)c2=O)cc1`, the AC50 is 4.77 µM.
The value for `O=[N+]([O-])/C=C/c1ccc2c(ccn2Cc2ccccc2)c1` was 13.4 µM.
The value for `Cc1ccc(C)c(NC(=S)NC(NC(=O)Cc2cccc3ccccc23)C(Cl)(Cl)Cl)c1` (stereo not drawn) was 13.2 µM; that for `COC(=O)Cc1csc(/N=C/c2c(O)n(-c3cccc(C(F)(F)F)c3)c(=O)c3ccccc23)n1` was 18.1 µM; that for `Cc1ccc(S(=O)(=O)N(C)Cc2ccc(C(=O)N/N=C/c3ccc(OC(F)F)cc3)cc2)cc1` was > 35 µM (inactive).
With `Cc1ccc(C(=O)/C=C/C(=O)c2ccc(C)cc2)cc1` the figure was 5.64 µM.
With `Cc1cc(C)cc(NC(=O)/C(C#N)=C/c2cn(CC(=O)NCc3ccco3)c3ccccc23)c1`, the AC50 is 8.5 µM.
With `COc1ccc(NC(=S)NC(NC(=O)/C=C/c2ccccc2)C(Cl)(Cl)Cl)cc1` (stereo not drawn) the figure was > 35 µM (inactive).
The value for `Cc1ccc(C=C2C(Cl)=C(Cl)C(Cl)=C2Cl)cc1` was 4.67 µM; that for `COc1ccccc1-c1cc(C(F)(F)F)nc(S(=O)(=O)CCCC(=O)N2CCOCC2)n1` was 8.31 µM.
With `CCOC(=O)Cc1csc(/N=C/c2c(O)n(-c3ccc(C)c(C)c3)c(=O)c3ccccc23)n1` the figure was 15.9 µM; with `COc1ccccc1-c1cc(C(F)(F)F)nc(S(=O)(=O)CCCC(=O)NC(C)C)n1`, 8.84 µM; with `COc1cc2ncnc(NCc3ccc(F)cc3)c2cc1OC`, > 35 µM (inactive).
With `COc1ccc(OC)c(NC(=O)c2cc(-c3cc(C)ccc3O)n[nH]2)c1`, the AC50 was > 35 µM (inactive).
Consider `Cc1[nH]nc2nc(SCC(=O)NCCC3=CCCCC3)n(-c3ccc(Br)cc3)c(=N)c12`, for which the concentration at half-maximal activity (AC50) is 17.1 µM.
The value for `CCOc1ccc(-n2c(SCC(=O)Nc3ccc(Br)cc3)nc3n[nH]c(C)c3c2=N)cc1` was 31 µM; that for `Clc1ccccc1CN(Cc1ccccc1)c1ncnc2nc[nH]c12` was > 35 µM (inactive).
The value for `O=C(NCc1ccccc1Cl)c1cccc2c1C(=O)c1ccc(-c3ccc(OC(F)(F)F)cc3)cc1S2(=O)=O` was > 35 µM (inactive); that for `Nc1c(C(=O)Nc2ccc(S(=O)(=O)N3CCCC3)cc2)sc2nc3ccc(OC(F)(F)F)cc3cc12` was 23.3 µM.
With `CCOC(=O)COc1ccccc1/C=C\[N+](=O)[O-]` the figure was 10.5 µM.
